# Screening results from PubChem.
# ANO1 activ: activators or potentiators of mouse TMEM16A chloride channel. Q8BHY3. HEK293 TMEM16A/YFP-H148Q/I152L, iodide quench fluorescence; stronger effect = lower value. hit rate 0.3% among 340,000. B-score at 10 µM. AID 623877;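 active means fluorescence-ratio B-score plate-corrected deviation score at least 3 library SD below zero, with starting fluorescence score within 5 deviations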;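 further: channel opened by trigger with iodide after compound preincubation; score built on the fluorescence ratio of max minus min over baseline; more negative score means more quench and so TMEM16A activation or potentiation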
# ANO1 block: blocks the mouse calcium-activated chloride channel TMEM16A; AID 588511; HEK293 TMEM16A/YFP iodide influx fluorescence, ionomycin; Q8BHY3; normalized B-score (activity score, 25-100; higher = stronger inhibition) at 10 µM; hit rate 1.2% among 310,000;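 active means ratio plate-corrected score three or more library SD toward inhibition, starting fluorescence score within five deviations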;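 further: score derived from kinetic fluorescence span divided by baseline fluorescence per well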
# m5-HT2A agonist: activates the mouse 5-HT2A serotonin receptor. activation, % at 7.6 µM. hit rate 0.66% among 360,000. P35363. CHO-K1 mHTR2A beta-arrestin complementation, luminescence; percent of 30 µM serotonin response. AID 624169;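 active means activation above a run cutoff, the mean activation of all tested compounds plus 3 SD, cut at about 14% in these data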
# Target sequence (P35363 whole entry, looked up): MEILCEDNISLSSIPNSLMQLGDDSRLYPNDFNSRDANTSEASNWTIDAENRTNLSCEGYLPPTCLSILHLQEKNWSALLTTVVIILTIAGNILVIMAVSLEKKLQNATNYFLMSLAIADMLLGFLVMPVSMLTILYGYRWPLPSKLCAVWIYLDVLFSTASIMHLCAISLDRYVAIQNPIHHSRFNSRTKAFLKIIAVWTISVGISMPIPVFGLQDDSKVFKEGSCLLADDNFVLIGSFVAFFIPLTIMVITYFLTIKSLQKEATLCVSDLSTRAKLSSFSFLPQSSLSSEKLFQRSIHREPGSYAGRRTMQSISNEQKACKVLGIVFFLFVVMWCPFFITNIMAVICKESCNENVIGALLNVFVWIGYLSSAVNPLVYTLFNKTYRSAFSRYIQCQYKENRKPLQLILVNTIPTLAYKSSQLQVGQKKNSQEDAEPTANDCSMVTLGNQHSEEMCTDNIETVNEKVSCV
# MC4R barr agon: human MC4R agonism via beta-arrestin; hit rate 0.98% among 360,000; U2OS MC4R beta-arrestin complementation, luminescence; percent of melanotan II response, DMSO zero; AID 540308; activation, % at 8.9 µM; P32245;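 active means activation above a per-plate cutoff, the mean activation of sample wells on that plate plus 3 SD, cut at about 8% in these data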
# MC4R antag cAMP: blocks human MC4R cAMP signaling | P32245 | MC4R-expressing cells, MTII-stimulated cAMP, LANCE TR-FRET | inhibition, % at 6.5 µM | hit rate 0.48% among 360,000;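 active means inhibition above its plate's cutoff, the mean of tested wells on that plate plus 3 SD, cut at about 29% in these data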
#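 material = U2OS cells stably expressing human melanocortin 4 receptor (MC4R) | also added = Melanotan II challenge | dosing = single nominal compound dose of 6.5 µM | detection = TR-FRET with Eu-cAMP and labeled anti-cAMP, 671 nm | replication = singlicate | timing = compound 30 min, challenge 1 h, detection 1 h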
# beta cell repl: induces beta-cell replication in MIN6 cells; MIN6 cells proliferation, ATPlite luminescence, 48 h; cells starved in 0.2% serum; 100% = growth in 10% serum; proliferation, % at 10 µM; hit rate 0.29% among 330,000; AID 2380;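 active means compounds whose signal lies at least 3.5 SD above the mean of all wells on their plate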
# OPRM1 ag: counter-screen for mouse HTR2A agonists: human mu opioid receptor agonists; shares compounds with m5-HT2A agonist; U2OS OPRM1 beta-arrestin PathHunter, luminescence; DMSO 0%, DAMGO 9.3 µM 100%; activation, % at 9.3 µM; hit rate 5.3% among 2,300; AID 624380;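 active means mean activation above the mean of DMSO-only wells plus 3 SD, cut at about 0.5% in these data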
# HTR2A ag conf: confirmation of mouse HTR2A serotonin receptor agonists. shares compounds with m5-HT2A agonist. CHO-K1 PathHunter beta-arrestin recruitment, luminescence; DMSO 0%, 30 µM serotonin 100%. activation, % at 7.6 µM. hit rate 19% among 2,300;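 active means mean activation across triplicates above the hit threshold derived in the original primary screen, cut at about 15% in these data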
# Hits are given with their value; 0 = inactive; - = no result shown. Shown are actives, neighbours in structure and some others; about 3.4% of the full set was active somewhere.
SMILES,ANO1 activ,ANO1 block,m5-HT2A agonist,MC4R barr agon,MC4R antag cAMP,beta cell repl,OPRM1 ag,HTR2A ag conf
Cc1cccc(-c2n[nH]nc2C2=CC(=O)CC(C)(C)C2)c1,-,-,0,0,0,-,-,-
Clc1cccc(CN2CCSCC2)c1Cl,0,0,0,0,0,0,-,-
COCCNc1nc(-c2cc(-c3ccc(Cl)cc3)on2)cc(C(C)C)n1,0,0,16,0,0,0,0,0
CSc1cccc(NS(=O)(=O)c2cn(C)cn2)c1,0,0,17,0,0,0,0,0
CSc1ccc(N2CCN(CCCNC(=O)Nc3ccccc3F)CC2)cc1,0,0,17,0,0,0,0,39
CCOC(=O)C(NC(=O)C1C(C)N1S(=O)(=O)c1ccc(C)cc1)C(=O)OCC (centres undefined),0,0,16,0,0,0,0,0
O=[N+]([O-])c1cccc2cnccc12,0,-,14.6,0,0,-,0,0
COC(=O)c1ccc(NC(=O)CN2CCC(NC(=O)c3ccccc3F)CC2)cc1,-,-,0,0,0,-,-,-
O=C(Nc1ccccc1F)c1ccc(CN2CCN(c3ccccc3)CC2)cc1,0,0,20,0,0,0,0.8,95
CCn1c(=O)cc(SCC(=O)NCCCN2CCN(c3ccccc3F)CC2)c2ccccc21,0,0,28.2,0,0,0,0,77.7
O=C1c2ccccc2C(=O)N1c1ncccn1,0,0,22,0,0,0,0,0
O=C(COC(=O)c1ccccc1NC(=O)c1ccco1)Nc1ncc(Cl)cc1Cl,0,0,0,0,0,0,-,-
CC(=O)c1c(C)[nH]c(C(=O)Nc2ccccn2)c1C,0,0,15.3,0,0,0,0,0
O=C1NC[C@@H](CCCCN2C[C@H](Cc3ccccc3)N(CC3CCCCC3)C(=O)C2=O)N(CCc2ccccc2)C1=O,-,-,0,-,-,-,-,-
CC(O)(Cc1ccccn1)Cc1ccccn1,0,-,0,0,0,-,-,-
COc1ccc(-c2cc3nc(C)cc(N4CCN(C(=O)c5ccco5)CC4)n3n2)cc1,-,-,0,0,0,-,-,-
CSc1ccc(NC(=O)N2CCN(c3nc4ccccc4s3)CC2)cc1,0,0,17.5,0,0,0,0.5,0
CCCc1cc(CCC)n2nc(N)nc2n1,-,-,15,0,0,-,0,0
CN1C[C@@H]2[C@@H]3C(=O)N(C)C(=O)[C@@H]3[C@](C)(C1=O)N2C(=O)c1ccc(Cl)cc1,0,-,0,0,0,-,-,-
COc1c2c(c(OC)c3ccccc13)[C@]1(OC2)O[C@H](CCO)C[C@H](O)[C@H]1O,-,-,0,-,-,-,-,-
CC(C)CN1C(=O)C(=O)N(CC(=O)c2ccc[nH]2)C1=O,0,0,0,0,0,0,-,-
Cc1ccc(-c2csc3ncnc(SCC(N)=O)c23)cc1,0,0,0,0,0,0,-,-
COc1ccc(N2CCN(C(=O)CNC(=O)c3ccco3)CC2)cc1,0,0,0,0,0,0,-,-
O=C(c1cnc2n(c1=O)CCS2)N1CCN(c2ccc(Cl)c(Cl)c2)CC1,0,0,19.9,0,0,0,0,0
O=C(COC(=O)/C=C/c1ccc(C(F)(F)F)cc1)NCC1CCCCC1,0,0,25,0,0,0,0,0
SMILES,ANO1 activ,ANO1 block,m5-HT2A agonist,MC4R barr agon,MC4R antag cAMP,beta cell repl,OPRM1 ag,HTR2A ag conf
Cc1cccc(S(=O)(=O)NC(=O)C2(C)CCN2C(=O)CC2CCCCC2)c1 (centres undefined),-,-,0,0,0,-,-,-
CN(CC(=O)NCc1ccc(F)cc1)S(=O)(=O)c1ccc(Br)s1,0,0,0,0,0,0,-,-
Cc1c(C(=O)NCc2cccc(C(F)(F)F)c2)sc(=O)n1Cc1ccccc1F,-,-,25,0,0,-,0,0
CCC(C)(C)NC(=O)CN(C(=O)C(=O)Nc1ccc2c(c1)OCCO2)N1CCOCC1,0,0,16,0,0,0,0,0
COC(=O)C(C)n1nnc2sc(-c3ccccc3)cc2c1=O (centres undefined),0,0,15.6,0,0,0,0,0
Cc1nn(C)c2nc(-c3cccs3)cc(C(F)(F)F)c12,0,0,0,0,0,0,-,-
Oc1c(/C=N/c2ccccn2)sc2ccccc12,0,0,15,0,0,0,0,0
Cc1c(C(=O)N2CCCC2)sc(NC(=O)c2ccc(Cl)cc2)c1C#N,0,0,0,0,0,0,-,-
COc1ccc(NC(=O)CCC(=O)N2CCC(c3ccccc3)=N2)cc1S(=O)(=O)N1CCCCC1,0,-,0,0,0,-,-,-
Cc1ccc2nc(NC(=O)CN3CCN(c4ccccn4)CC3)sc2c1,0,0,0,0,0,0,-,-
CCOC(=O)CCCCCC(=O)Nc1ccc2c(c1)C(=O)N([C@@H](C)CO)C[C@H](C)[C@H](CN(C)C(=O)c1ccccc1)OCCCC[C@H](C)O2,-,-,0,0,0,-,-,-
Oc1c(C(c2ccccn2)N2CCCCC2)cc(Cl)c2cccnc12 (centres undefined),0,0,22,0,0,0,0,0
C[C@H]1CN([C@@H](C)CO)C(=O)c2cccc(NC(=O)Nc3ccc(C(F)(F)F)cc3)c2O[C@@H]1CN(C)C(=O)Nc1ccc(F)cc1,0,-,0,0,0,0,-,-
CC(C)(C)NC(=O)CN(C(=O)C(=O)Nc1ccc2c(c1)OCCO2)C1CCCC1,0,0,0,0,0,0,-,-
COc1ccccc1-c1sc2cc3c(cc2c1C#Cc1cncn1C)OCO3,0,-,0,0,0,0,-,-
O=C(COC(=O)CCC(=O)c1ccc(F)cc1)NC1CCCCC1,0,-,0,0,0,0,-,-
COc1coc(/C=C/C(=O)O)cc1=O,0,0,22.0,0,0,0,0,0
CCc1ccc(Nc2nc(N)nc(CSc3nc4ccccc4s3)n2)cc1,0,0,0,0,0,0,-,-
COc1ccc(-c2sc3ccccc3c2-c2ccc(OCCN3CCCCC3)cc2)cc1,-,-,0,0,0,0,-,-
O=C1CN(c2ccccc2)C(=S)N1C(=O)c1ccc(Br)cc1,0,0,0,0,0,0,-,-
Cc1ccc(S(=O)(=O)N2CCN(C(=O)c3ccnn3C)CC2)cc1C,0,0,0,0,0,0,-,-
CCC(=O)Nc1nc2c(s1)COc1ccccc1-2,0,0,17.6,0,0,0,0,0
COc1ccc(NC(=O)N2CCCC(C(=O)Nc3cccc(C)c3C)C2)cc1 (centres undefined),0,0,16.2,0,0,0,0,0
CCOC(=O)C1(C)CCCCCN1C(=O)c1snnc1C (centres undefined),-,-,0,0,0,-,-,-
